FN deposit inh: fibronectin deposition inhibition; AH1F fibroblasts, Alexa488-fibronectin deposition fluorescence, overnight; inhibition, % at 12.6 µM; 0.086% of 350,000 active; AID 743247;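 active = mean inhibition across replicates of 30% or more, regardless of how many single replicates reach that level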;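 also: positive control wells lacked labelled fibronectin entirely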
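Material – AH1F fibroblast monolayer, labelled fibronectin deposition · Reagent – labelled fibronectin 24 nM · Timing – 1 h adhesion, overnight exposure · Measured by – fluorescence at 485 nm excitation, 525 nm emission · Read-out – inhibition of fibronectin deposition signal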
rRNA inh HTS: selective bacterial rRNA inhibition in E. coli. E. coli WT GFP vs humanized-ribosome RFP mutants, fluorescence, 24 h; stronger effect = lower value; DMSO median 0, no signal -100. GFP signal change (wild-type ribosome), % (concentration not given with the values). 1.6% of 350,000 active. AID 720706;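 active = significant combined selectivity score with lowered wild-type GFP, culture density cut under 30%, mutant RFP and density less affected; inactive = any of these conditions unmet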
miR122 inh: blocks miR-122 activity in Huh7 sensor cells. Huh7 miR-122 Renilla luciferase sensor, 48 h; neutral wells = 0, positive control = 100. activation (reporter increase), % at 12.5 µM. 0.3% of 340,000 active;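 active = mean replicate activation score at least 90 and every replicate individually at or above 90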;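 also: higher luciferase means less miR-122 activity so hits act as miR-122 inhibitors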
S100A4 MyoIIA: S100A4-myosin IIA interaction inhibition | P26447 | S100A4/TAMRA-MyoIIA peptide fluorescence polarization | inhibition, % at 10.7 µM | 0.14% of 360,000 active | AID 652163;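 active = mean inhibition of at least 70% across replicates, with every replicate also reaching that level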
Target sequence (P26447 whole entry, looked up): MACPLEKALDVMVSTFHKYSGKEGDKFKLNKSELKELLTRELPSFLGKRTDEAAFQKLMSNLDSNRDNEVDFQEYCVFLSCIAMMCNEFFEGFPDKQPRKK
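Compound dosing: one dose per compound; test system: human S100A4 monomer with TAMRA-labelled myosin IIA peptide; probe or stimulus: TAMRA-labelled myosin IIA heavy-chain peptide probe, 5 nM; medium: HEPES buffer with Ca2+, pH 7.2; schedule: 5 min incubation before reading; benchmarks: neutral control DMSO, positive control TFP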
Vif imaging: blocks HIV Vif function; 0.35% of 340,000 active; HEK293T cells, Vif self-association by quenched fluorescence, imaging, 24 h; inhibition, % at 7.49 µM; in the data active = inhibition above about 50%, passing the limit was not always enough
Env fusion inh: HIV envelope-mediated fusion inhibition | AID 651610 | 1.1% of 360,000 active | HeLa-JRFL Env/CEM21 cell fusion, luciferase | inhibition, % at 12.3 µM;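 active = mean replicate inhibition score of at least 50 and every replicate individually at or above 50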;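 also: 0% = plate neutral controls and 100% = maraviroc near 300 nM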
An asterisk follows results filed as active; nt = no result given; ! = a repeat was not active; [ ] = dose if it differs, or a comment. In the library only some 2.6% were active in any assay of this set; here they are far more common.

SMILES | FN deposit inh | rRNA inh HTS | miR122 inh | S100A4 MyoIIA | Vif imaging | Env fusion inh
O=C(Cc1ccccc1)N1CC2(C1)[C@@H](c1ccccc1)[C@@H](CO)N2Cc1cccc(F)c1 | nt | -15 | nt | -3 | nt | nt
COC(=O)[C@H]1[C@H](CO)[C@H]2Cn3c(cccc3=O)[C@@H]1N2Cc1nccs1 | nt | 3 | nt | 12 | nt | -1[16.7 µM]
CCCCCCC(=O)N/N=C/c1c(O)n(C2CC2)c(=S)[nH]c1=O | 5 | 2 | nt | -3 | 3 | -2
CCOc1ccc2nc(N=Nc3c(O)[nH]c(=O)[nH]c3=O)sc2c1 | 4 | -20* | -5 | 1 | -2 | -28
Clc1ccc(C[n+]2c(-c3ccccc3)cc(-c3ccccc3)cc2-c2ccccc2)cc1 | 6 | -55 | -18 | -2 | -16 | 107*
CC(C)NC(=O)N1C[C@@H]2N[C@H](C1)C2c1ccccc1 (some centres undefined) | -10 | 1 | nt | nt | nt | nt
S=C(NCCc1ccccc1)N1Cc2cc(Br)ccc2-n2nncc2C1 | nt | -40 | 52 | 7 | 12 | 57*
COc1ccc(C#Cc2ccc([C@H]3[C@@H](CO)N4CCCCN(C(=O)Cc5ccccc5)C[C@H]34)cc2)cc1 | 6 | -54 | -17[16.7 µM] | 1 | nt | nt
COC(=O)[C@H]1[C@H](CO)[C@H]2Cn3c(cccc3=O)[C@@H]1N2C(=O)C1CC1 | nt | 0 | nt | 2 | nt | 0[16.7 µM]
CC(=O)OC1C(O)C(C)OC(OC2C(OC(=O)C3CCC4C(C3)OC3(CC(OC(=O)/C=C/c5ccccc5)C(C)CO3)C43CO3)OC(C)C(O)C2OC(C)=O)C1O (centres undefined) | -1 | nt | -14 | -3 | 6 | 72*
CCC(C)C(NC(=O)CCCNC(=O)CCC(=O)OC1O[C@H]2OC3(C)CC[C@H]4[C@H](C)CCC(C1C)C24OO3)C(=O)O (some centres undefined) | -7 | -14 | -7 | 2 | -5 | 58*
COC(=O)[C@@H]1N[C@@H]2c3ccc(C4=CCCC4)c(=O)n3C[C@@H]2[C@H]1CO | nt | 1 | nt | -1 | nt | nt
Cc1cccc(S(=O)(=O)N2[C@@H]3Cn4c(ccc(-c5cccc(F)c5)c4=O)[C@H]2[C@@H](C(=O)O)[C@@H]3CO)c1 | nt | 2 | -7[16.7 µM] | nt | nt | nt
O=C(Nc1ccc2c(c1)OCO2)c1cn(Cc2ccc(F)cc2)nn1 | 0 | nt | 9 | nt | 53* | -36
NC(Cc1ccccc1)c1nc2ccccc2[nH]1 (centres undefined) | 0 | 7 | nt | 1 | -9 | -19
CN(C)C(=O)Oc1c(Cl)cc(Cl)c2ccccc12 | nt | nt | -3 | nt | 6 | nt
COc1ccc(-n2c(-c3ccc(C)cc3)nc3ccccc3c2=O)cc1 | 2 | -27* | nt | 0 | -4 | -8
COc1ccc(-c2ccc3c(c2)CN(C(=S)NCCc2ccccc2)Cc2cnnn2-3)cc1 | 12 | 4 | 119* | 1 | -8 | 7
CCN1[C@@H]2Cn3c(ccc(-c4cccc(OC)c4)c3=O)[C@H]1[C@@H](C(=O)OC)[C@@H]2CO | nt | 2 | 2[16.7 µM] | -9 | nt | nt
COc1ccc(SCC2CN(C)CCC2c2ccc(F)cc2)cc1 (centres undefined) | -9 | -33* | nt | -2 | -38 | 10
O=Cc1cn(Cc2cccc([N+](=O)[O-])c2)c2ccccc12 | 4 | -21* | nt | -7 | -3 | -29
O=C(O)[C@@H]1[C@@H](CO)[C@@H]2Cn3c(ccc(-c4ccccc4)c3=O)[C@H]1N2CC1CCCCC1 | nt | 6 | -6[16.7 µM] | 0 | nt | nt
CN1CCc2nc3ccc(F)cc3c(C(N)=O)c2C1 | nt | nt | -7 | nt | 60* | nt
N#Cc1cccc(-c2ccc([C@@H]3[C@@H](CO)N4CCCCN(C(=O)Cc5cccnc5)C[C@H]34)cc2)c1 | nt | -2 | -8[16.7 µM] | nt | nt | nt
NC(=O)c1cc(N2CC2)c([N+](=O)[O-])cc1[N+](=O)[O-] | -1 | nt | 5 | -5 | 78* | -10
SMILES | FN deposit inh | rRNA inh HTS | miR122 inh | S100A4 MyoIIA | Vif imaging | Env fusion inh
FC(F)(F)CN1C[C@@H]2C(c3ccccc3)[C@H](C1)N2CC1CC1 (some centres undefined) | -16 | -2 | nt | nt | nt | nt
CCC(c1nnnn1Cc1ccccc1)N1CCC(n2c(=O)[nH]c3ccccc32)CC1 (centres undefined) | 8 | -10 | 0 | 40 | 2 | 55*
COC(=O)[C@H]1[C@H](CO)[C@H]2Cn3c(ccc(-c4ccccc4F)c3=O)[C@@H]1N2C(=O)C1CC1 | nt | 3 | -2[16.7 µM] | -5 | nt | nt
O=Cc1cn(Cc2ccccc2F)c2ccccc12 | 5 | -25* | -6 | -3 | -7 | 23
CC1OC(OC2CC(O)C3(CO)C4C(O)CC5(C)C(C6=CC(=O)OC6)CCC5(O)C4CCC3(O)C2)C(O)C(O)C1O (centres undefined) | nt | 3 | -17 | 8 | -26 | nt
CCCCCCC(=O)N/N=C/c1c(O)n(C(C)CC)c(=S)[nH]c1=O (centres undefined) | -7 | -23* | -1 | -13 | 7 | 8
COC(=O)[C@@H]1[C@@H](CO)[C@@H]2Cn3c(ccc(/C=C/c4ccccc4)c3=O)[C@H]1N2CC1CCCC1 | nt | -9 | -13[16.7 µM] | 4 | nt | nt
O=C(NCNC(=O)NC1C(=O)NC(=O)N1CO)NC1C(=O)NC(=O)N1CO (centres undefined) | 1 | nt | -4 | 2 | 123* | -21
O=Cc1cn(Cc2c(F)cccc2Cl)c2ccccc12 | -2 | -27* | 7 | 1 | -1 | 4
CC12CCC(=O)C=C1C=CC1C2CCC2(C)C(O)CCC12 (centres undefined) | 14 | -35 | -14 | -15 | 6 | 81*
C[C@H]1CCC/C=C/[C@@H]2C[C@H](O)C[C@H]2[C@H](O)/C=C/C(=O)O1 | -2 | nt | -10 | 3 | 10 | 94*!
OC1(c2ccc(F)cc2)CCNC1 (centres undefined) | nt | nt | -6 | nt | 82* | 10
S=C(NCCc1ccccc1)N1Cc2ccc(Br)cc2-n2nncc2C1 | 9 | -20 | 16 | 1 | 3 | -1
Cc1[nH]c2ccc(OC(F)(F)F)cc2c1CCNCc1ccc(Cl)cc1 | 30 | -56 | nt | 6 | -3 | 93*
COc1ccccc1OCCCn1cc(C=O)c2ccccc21 | 6 | -18 | -2 | -4 | -18 | -26
NC(=O)c1cc([N+](=O)[O-])cc([N+](=O)[O-])c1 | -4 | nt | -3 | -4 | -10 | 13
Fc1ccc(C[n+]2c(-c3ccccc3)cc(-c3ccccc3)cc2-c2ccccc2)cc1 | -12 | -53 | nt | -5 | nt | 37

Screens: PubChem BioAssay, Broad Institute
